According to ChEMBL document CHEMBL3286129, “Optimization of peptidomimetic boronates bearing a P3 bicyclic scaffold as proteasome inhibitors” (Eur J Med Chem, 2014):
Active and inactive are the calls of the source. No cut-off for these calls is given here.

Experiments:
[1] = target: Proteasome Macropain subunit (Homo sapiens) (UniProt P49721); assay: Inhibition of trypsin-like activity of 20S proteasome in human erythrocytes using Boc-Leu-Arg-Arg-AMC as substrate by fluorescence assay; assay type: cell-based
Sequence of Proteasome Macropain subunit (Homo sapiens) (P49721 whole entry): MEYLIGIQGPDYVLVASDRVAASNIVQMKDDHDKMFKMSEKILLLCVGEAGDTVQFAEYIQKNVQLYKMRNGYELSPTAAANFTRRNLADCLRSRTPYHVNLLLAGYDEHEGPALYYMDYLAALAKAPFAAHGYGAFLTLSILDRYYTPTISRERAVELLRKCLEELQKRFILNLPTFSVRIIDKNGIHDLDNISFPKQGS
How it was run: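 Human 20S proteasome 0.0025 mg/mL at 30 °C in 50 mM Tris pH 7.4, 50 mM NaCl, 0.5 mM EDTA, 0.03% SDS, 7.5% DMSO. Varied inhibitor concentrations; AMC release monitored continuously for 10 min, ex 380/em 460 nm. Ki derived from progress-curve IC50 fit.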

[2] = Cytotoxicity against human melanoma cells assessed as cell growth at 10 uM relative to control; assay type: functional; details: read-out: Activity
How it was run: (§1)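 Single-concentration screen against a panel of human cancer cell lines. Each value is the mean percent growth across the cell lines of that tumour subpanel.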

[3] = Cytotoxicity against human prostate cancer cells assessed as cell growth at 10 uM relative to control; assay type: functional; details: Cancer cell lines, read-out: Activity; how it was run: as §1
[4] = Cytotoxicity against human renal cancer cells assessed as cell growth at 10 uM relative to control; assay type: functional; details: Cancer cell lines, read-out: Activity; how it was run: as §1
[5] = Cytotoxicity against human CNSC cells assessed as cell growth at 10 uM relative to control; assay type: functional; details: read-out: Activity; how it was run: as §1
[6] = Cytotoxicity against human NSCLC cells assessed as cell growth at 10 uM relative to control; assay type: functional; details: read-out: Activity; how it was run: as §1
[7] = Cytotoxicity against human ovarian cancer cells assessed as cell growth at 10 uM relative to control; assay type: functional; details: Cancer cell lines, read-out: Activity; how it was run: as §1
[8] = Cytotoxicity against human colon cancer cells assessed as cell growth at 10 uM relative to control; assay type: functional; details: Cancer cell lines, read-out: Activity; how it was run: as §1
[9] = Cytotoxicity against human leukemia cells assessed as cell growth at 10 uM relative to control; assay type: functional; details: read-out: Activity; how it was run: as §1
[10] = Cytotoxicity against human breast cancer cells assessed as cell growth at 10 uM relative to control; assay type: functional; details: Cancer cell lines, read-out: Activity; how it was run: as §1
Proteasome component C5 = target: T1, Proteasome component C5 (Homo sapiens, UniProt P20618); assay: Inhibition of PGPH-like activity of 20S proteasome in human erythrocytes using Z-Leu-Leu-Glu-AMC as substrate by fluorescence assay
T1 sequence (P20618 whole entry): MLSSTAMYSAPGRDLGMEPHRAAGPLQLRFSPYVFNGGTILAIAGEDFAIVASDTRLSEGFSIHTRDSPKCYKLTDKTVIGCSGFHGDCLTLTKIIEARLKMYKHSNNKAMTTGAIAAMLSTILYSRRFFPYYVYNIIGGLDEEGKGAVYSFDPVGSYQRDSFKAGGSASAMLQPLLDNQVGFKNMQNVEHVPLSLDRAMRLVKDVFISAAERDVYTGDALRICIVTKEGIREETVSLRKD
How it was run: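 Human 20S proteasome 0.004 mg/mL, 30 °C, 50 mM Tris pH 7.5 with 25 mM KCl, 10 mM NaCl, 1 mM MgCl2, 0.03% SDS, 5% DMSO. Ki from 4-parameter IC50 fit of progress curves, corrected to zero substrate via Km. Mean of three.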

Chymotrypsinogen A = Chymotrypsinogen A (Bos taurus, UniProt P00766); assay: Inhibition of bovine pancreatic alpha-chymotrypsin using Suc-Leu-Leu-Val-Tyr-AMC as substrate by fluorescence assay
How it was run: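 Enzyme incubated at 20 °C in 50 mM Tris pH 8.0, 100 mM NaCl, 5 mM EDTA, 7.5% DMSO with varied inhibitor concentrations. Substrate hydrolysis followed for 10 min. Ki from progress curves; mean of three determinations.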

[11] = target: T2, Proteasome Macropain subunit MB1 (Homo sapiens, UniProt P28074); assay: Inhibition of chymotrypsin-like activity of 20S proteasome in human erythrocytes using Suc-Leu-Leu-Val-Tyr-AMC as substrate by fluorescence assay
T2 sequence (P28074 whole entry): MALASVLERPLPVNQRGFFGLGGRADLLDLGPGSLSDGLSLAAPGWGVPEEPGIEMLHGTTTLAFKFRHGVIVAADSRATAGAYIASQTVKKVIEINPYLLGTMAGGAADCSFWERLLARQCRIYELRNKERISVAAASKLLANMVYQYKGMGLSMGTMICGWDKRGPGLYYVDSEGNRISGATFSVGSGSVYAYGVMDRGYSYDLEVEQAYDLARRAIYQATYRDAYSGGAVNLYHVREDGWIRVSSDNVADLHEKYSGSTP

[12] = target: T3, Proteasome Macropain subunit MB1 (Homo sapiens) (UniProt P28074); assay: Inhibition of chymotrypsin-like activity of 20S proteasome in human erythrocytes using Suc-Leu-Leu-Val-Tyr-AMC as substrate at 20 uM by fluorescence assay relative to control
T3 sequence (whole entry): T2 sequence (P28074 whole entry)
How it was run: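 Single inhibitor concentration, equivalent DMSO as negative control. AMC fluorescence read at ex 380/em 460 nm; percent inhibition of ChT-L activity.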

COc1cc2ccn(CCC(=O)NCCC(C)C)c(=O)c2cc1OC
inhibition [1]: inactive | growth at 10 µM [2]: 106% | growth at 10 µM [3]: 103% | growth at 10 µM [4]: 95.3% | growth at 10 µM [5]: 98% | growth at 10 µM [6]: 99.2% | growth at 10 µM [7]: 103% | growth at 10 µM [8]: 106% | growth at 10 µM [9]: 108% | growth at 10 µM [10]: 103%

CC(C)CCNC(=O)Cn1ccc2ccc(Br)cc2c1=O
Ki (Proteasome component C5): Not Active | Ki (Chymotrypsinogen A): Not Active | inhibition [1]: inactive | Ki ([11]; read-out: Ki): 2340 nM

CC(C)C[C@H](NC(=O)CCn1cc(Br)c2ncccc2c1=O)B(O)O
Ki (Proteasome component C5): Not Active | Ki (Chymotrypsinogen A): Not Active | inhibition [1]: inactive | inhibition [12]: > 40% | Ki [11]: Not Active
